Compound activity as filed in PubChem BioAssay.
Hits are enriched below; roughly 4.8% of the tested compounds scored in any of these assays.
Mdm2 MdmX PPI: human Mdm2/MdmX binding inhibition. O15151+Q00987. SaOS-2 split-luciferase Mdm2/MdmX complementation, luminescence. inhibition, % at 8 µM. 3% of 330,000 active;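 active means inhibition of at least 50% at 8 µM in the primary screen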
Target sequence (O15151 whole entry, looked up): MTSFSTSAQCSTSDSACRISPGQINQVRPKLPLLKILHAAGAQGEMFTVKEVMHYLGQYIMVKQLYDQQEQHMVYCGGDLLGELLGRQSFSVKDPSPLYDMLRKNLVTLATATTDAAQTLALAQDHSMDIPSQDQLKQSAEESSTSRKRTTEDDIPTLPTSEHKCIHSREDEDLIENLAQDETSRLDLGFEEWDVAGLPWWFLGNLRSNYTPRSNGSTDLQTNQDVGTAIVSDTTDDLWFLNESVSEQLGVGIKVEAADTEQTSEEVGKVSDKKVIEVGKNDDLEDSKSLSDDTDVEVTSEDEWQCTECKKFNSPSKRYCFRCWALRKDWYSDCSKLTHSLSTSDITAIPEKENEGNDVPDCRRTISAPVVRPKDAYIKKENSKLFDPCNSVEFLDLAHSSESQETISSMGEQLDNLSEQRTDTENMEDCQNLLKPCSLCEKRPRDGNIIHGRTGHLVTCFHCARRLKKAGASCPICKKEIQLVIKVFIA
Target sequence (Q00987 whole entry, looked up): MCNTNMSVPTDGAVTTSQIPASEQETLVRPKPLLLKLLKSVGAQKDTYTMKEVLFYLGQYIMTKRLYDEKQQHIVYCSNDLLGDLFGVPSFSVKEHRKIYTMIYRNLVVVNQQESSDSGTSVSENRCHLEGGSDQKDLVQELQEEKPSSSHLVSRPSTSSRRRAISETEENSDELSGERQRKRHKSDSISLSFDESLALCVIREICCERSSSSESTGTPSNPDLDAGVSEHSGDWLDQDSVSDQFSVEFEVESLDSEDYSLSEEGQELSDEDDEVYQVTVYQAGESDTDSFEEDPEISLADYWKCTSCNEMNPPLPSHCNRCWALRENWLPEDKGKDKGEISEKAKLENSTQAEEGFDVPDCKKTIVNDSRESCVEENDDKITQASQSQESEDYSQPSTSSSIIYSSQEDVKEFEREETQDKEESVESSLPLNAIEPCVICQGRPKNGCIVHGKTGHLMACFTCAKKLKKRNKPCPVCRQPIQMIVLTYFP
Beta cell apopt: beta cell apoptosis inhibition; 0.8% of 300,000 active; INS-1E cytokine-induced death, ATP luminescence, 48 h; percent of positive-control rescue, neutral wells zero; protection from apoptosis, % (test concentration not listed);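 active means Every replicate reaches about 75%, or at least half do and their mean reaches it too, limit read from the data; inconclusive means At least half of replicates reach the limit but their mean does not; inactive means Under half of replicates reach the limit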;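 further: higher means more ATP so stronger rescue from cytokine killing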
XBP1 UPR activ: activators of adaptive arm of unfolded protein response (XBP1) | CHO-XBP1 luciferase reporter, IRE1-XBP1 UPR activation, luminescence; percent of tunicamycin response, DMSO as zero | activation, % at 20 µM | 0.33% of 330,000 active;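 active means versus positive control, 20 µM dose yields 30% or more activation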
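Material: CHO cell line with stable XBP1 luciferase reporter; schedule: 16-18 h cell attachment at 37 °C, then 6 h compound exposure; signal: glow luminescence from Steady-Glo reagent; medium: serum-containing F12 medium, 10% FBS; benchmarks: tunicamycin 10 µg/mL and vehicle-only wells; read-out: percent activation relative to tunicamycin reference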
CSC inhib: blocks cancer stem cells | 1.1% of 300,000 active | inhibition, % at 7.5 µM | cancer stem cell-like cells viability, luminescence; in the data active means inhibition above about 75%; inconclusive means no clear call, values can overlap the other calls; tested in HMLE shEcad cells
UPR CHOP act: activators of apoptotic arm of unfolded protein response (CHOP) | CHO-CHOP luciferase reporter, UPR activation, luminescence; percent of tunicamycin response over DMSO baseline | activation, % at 10 µM | 0.34% of 330,000 active | AID 449763;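 active means at 10 µM dose, activation of 40% or more, normalized to positive control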
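Test system: CHO CHOP reporter cells. Input: 500 CHO-CHOP cells per well. Medium: F12 with 10% FBS. Technique: luciferase luminescence. Measure: percent activation relative to tunicamycin control. Dosing: 10 µM compound, 0.5% DMSO. Timing: 16-18 h cell attachment, then 6 h compound exposure, 37 °C.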
SKKanGAS inh: inhibitors of SKKanGAS S. pyogenes growth in kanamycin (SK-promoter or general growth effect); 1.3% of 300,000 active; BacTiter-Glo, 6 h; AID 1662; inhibition, % at 7.5 µM;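 active means mean replicate score, as percent of positive control median, at least 50; inconclusive means mean below 50 but one replicate at or above 50; inactive means mean and every replicate below 50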;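 further: strain carries kanamycin resistance gene driven by streptokinase promoter and grows in 40 µg/ml kanamycin; loss of luminescence reflects streptokinase promoter inhibition or plain growth inhibition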
Mdm2-MdmX conf: human Mdm2/MdmX binding inhibition, confirmed | shares compounds with Mdm2 MdmX PPI | luminescent assay | inhibition, % at 8 µM | 55% of 10,000 active | AID 489028; in the data active means inhibition above about 40%
Full FLuc ctr: full-length luciferase inhibition in Mdm2/MdmX counter-screen; shares compounds with Mdm2 MdmX PPI; SaOS-2 full-length luciferase counterscreen, luminescence; inhibition, % at 8 µM; 77% of 6,200 active; AID 504607;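 active means mean inhibition at 8 µM reaching about 37%, which flags the compound as non-specific, limit read from the data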;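 further: p53-null SaOS-2 cells with luciferase driven by a doxycycline-inducible promoter; compound on cells about two nights before reading with doxycycline added after day one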
Hits are given with their value; 0 = inactive; ? = inconclusive; - = no result shown.

SMILES	Mdm2 MdmX PPI	Beta cell apopt	XBP1 UPR activ	CSC inhib	UPR CHOP act	SKKanGAS inh	Mdm2-MdmX conf	others
COc1ccc(-c2cc(=O)oc3cc(OC(C)C(=O)NC4CC4)ccc23)cc1 (stereo unspecified)	0	0	0	0	0	0	-
COc1cccc(C(=O)NC(=S)Nc2ccccc2N2CCCC2)c1	0	0	0	0	0	0	-
CCCCCCCC[n+]1cccc2c3ccccc3ccc21	86	108	0	0	0	0	84	Full FLuc ctr=0
O=S(=O)(Nc1ccc(F)cc1Cl)c1ccc(-c2cnc(C3CC3)o2)cc1	56	-	0	-	0	0	61	Full FLuc ctr=66
COc1ccc(O[C@H]2C=C[C@@H](c3ccccc3)O[C@@H]2CO/N=C(\C)CCN2CCc3nc(-c4ccccc4)c(-c4ccccc4)cc3C2)cc1	0	0	0	0	0	0	-
CCSc1nc(-c2cccs2)nc2ccccc12	0	0	0	0	0	0	-
Cc1cc(C)nc(SCC(=O)Nc2nc(-c3ccccc3)c(-c3ccccc3)o2)n1	0	0	0	0	0	0	-
COc1ccc(C(=O)O/N=C(\N)Cc2ccc(Cl)cc2)cc1OC	100	0	0	0	0	0	93	Full FLuc ctr=42
CC(=O)Nc1ccc(S(=O)(=O)N2CCN(c3ccc([N+](=O)[O-])cc3)CC2)cc1	0	0	0	0	0	0	-
N/C(=N\OC(=O)c1ccccc1Cl)c1ccncc1	0	0	0	0	0	0	-
COc1cc(OC)cc(C(=O)N2CCN(C(=O)c3ccc(OC)c(OC)c3)CC2)c1	0	0	0	0	0	0	-
Cc1ccc(NC(=O)CSc2nnc(C)n2C2CC2)cc1S(=O)(=O)N1CCOCC1	0	0	0	-	0	-	-
CCCN1CCN(CCCNC(=O)c2ccc(CS(=O)c3ccc(OC)cc3)o2)CC1 (stereo unspecified)	0	0	0	0	0	0	-
Cc1cc(C)cc(OCc2nc3ncc(Br)cc3[nH]2)c1	81.2	0	0	0	0	0	73.7	Full FLuc ctr=0
COc1cc(-c2ccc3oc(-c4cccc(C)c4)c(C#CC4(O)CCCCC4)c3c2)cc(OC)c1OC	55.8	0	0	80.6	0	-	0
N/C(=N\OC(=O)c1ccc([N+](=O)[O-])cc1Cl)c1ccccn1	54.0	0	0	0	0	0	0
CC(/C=C(\NC(=O)c1ccccc1)C(=O)N=Nc1c(O)[nH]c2ccc(C)cc12)=C\c1ccccc1	64.3	0	0	0	0	0	46.7	Full FLuc ctr=81.9
NC(=O)COC(=O)CCCc1c[nH]c2ccccc12	0	0	0	0	0	0	-
COc1cc(/C=C(\C#N)c2ccccn2)ccc1OCC(=O)Nc1cccc(C(F)(F)F)c1	61.4	0	0	0	0	0	51.6	Full FLuc ctr=57.4
Cc1cccc(NC(=O)c2cc3n(n2)C(C(F)(F)F)CC(c2ccc4c(c2)OCO4)N3)c1 (stereo unspecified)	51.5	-	0	0	0	49.9	75.4	Full FLuc ctr=47.5
COC(=O)[C@]1(CC(C)C)N[C@H](c2ccc(-c3ccc(F)cc3)c(OC)c2)[C@@H]2C(=O)N(C)C(=O)[C@@H]21	0	-	0	0	0	0	-
COc1ccc(Nc2ccnc3ccccc23)cc1	65.2	0	0	0	0	0	56.9	Full FLuc ctr=0
O=C(CCc1ccccc1)c1ccc2c(c1)OCCCO2	0	0	0	0	0	0	-
CC1CCc2c(sc3nc(C(C)(C)C)nc(N4CCN(C(=O)CCl)CC4)c23)C1 (stereo unspecified)	98	98	0	0	0	70	0	Full FLuc ctr=0
Cc1ccc(-c2nc3ccccc3o2)cc1NC(=S)NC(=O)c1cccs1	0	0	0	0	0	0	-
SMILES	Mdm2 MdmX PPI	Beta cell apopt	XBP1 UPR activ	CSC inhib	UPR CHOP act	SKKanGAS inh	Mdm2-MdmX conf	others
Cc1cc(NC(=O)c2c(F)cccc2F)n(-c2nc3ccccc3[nH]2)n1	53	0	0	0	0	0	0
CS(=O)(=O)c1ccc(Cl)c(NC(=O)c2cccc(-n3cnnn3)c2)c1	0	0	0	0	0	0	-
O=[N+]([O-])c1ccc(/C=N/Nc2nc(N3CCOCC3)nc(N3CCOCC3)n2)cc1	0	0	0	0	0	0	-
CC(=O)NCc1ccc(C(=O)CN2C(=O)NC3(CCCCC3C)C2=O)s1 (stereo unspecified)	0	-	0	-	0	-	-
COc1cc(/C=N/n2cnc3scc(-c4cccs4)c3c2=O)cc(OC)c1OC	61.3	0	0	0	0	0	0
COc1cc2ccccc2cc1C(=O)N(CCN(C)C)c1nc2ccc(C)cc2s1	68	0	0	0	0	0	56	Full FLuc ctr=45
Nc1nc(SCC(=O)N2CCCCC2)[nH]c(=O)c1NC(=O)c1ccccc1F	0	0	0	0	0	0	-
CC(C)C[C@@H](C(=O)NCc1ccco1)N1C(=O)N2CCc3c([nH]c4ccccc34)[C@@]2(C)C1=O	0	0	0	0	0	0	-
CC(C)CCn1c(Sc2nc3ccccc3o2)nc2c1c(=O)[nH]c(=O)n2C	61	0	0	0	0	0	46	Full FLuc ctr=41
CC(=O)Nc1ccc(NC(=O)CSc2nc(C)nc3sc(C)c(C)c23)cc1	0	0	0	0	0	0	-
O=C(Oc1ccc([N+](=O)[O-])cc1)c1cccnc1	0	0	0	0	0	0	-
O=C(NCC(=O)N1CCN(C(=O)c2ccco2)CC1)c1ccc(Br)cc1	0	0	0	0	0	0	-
O=C(NCC1CCCO1)c1ccc(Cl)c(S(=O)(=O)N2CCCCC2)c1 (stereo unspecified)	0	0	0	0	0	0	-
COc1cc(NC(=O)CSc2nc3[nH]ncc3c(=O)n2-c2ccc(Cl)cc2)cc(OC)c1	58.9	-	0	0	0	0	0
O=C(c1cccc(S(=O)(=O)N2CCCc3ccccc32)c1)N1CCN(c2ccccc2)CC1	0	0	0	0	0	-	-
NCC12CC3CC(C1)CC(c1ccc(Br)cc1)(C3)C2	72	0	0	0	0	0	0
COc1ccc(N2C(=O)N3[C@H](c4cccc(C)c4)[C@@H]4C(=O)N(Cc5ccccc5)C(=O)[C@@H]4[C@]3(Cc3ccccc3)C2=O)cc1	70	0	0	0	0	0	80	Full FLuc ctr=0
O=C(Nc1ccc(Oc2ccc(Cl)cc2)c(Cl)c1)c1cc(I)cc(I)c1O	100	0	0	100	0	103	74	Full FLuc ctr=56
